Experimental data: ChEMBL document CHEMBL4414644, “A New Approach of Mitigating CYP3A4 Induction Led to the Discovery of Potent Hepatitis B Virus (HBV) Capsid Inhibitor with Optimal ADMET Profiles” (J Med Chem, 2019)
The source made the active and inactive calls.

Key:
[1] = Induction of CYP3A4 gene expression in cryopreserved human hepatocytes assessed as increase in CYP3A4 mRNA level at 10 uM incubated for 24 hrs by qRT-PCR analysis relative to rifampicin; type: ADME, cell-based
How it was run: (§1)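 Cryopreserved hepatocytes from one human donor were seeded at 1 × 10^6 cells/mL and cultured 24 h in serum-free Williams E. Compounds at 0.1, 1.0 and 10 µM (0.1% DMSO) were added in triplicate for 24 h, with vehicle wells as negative controls. Positive controls were omeprazole for CYP1A2, phenobarbital for CYP2B6 and rifampicin for CYP3A4. mRNA was measured by TaqMan qRT-PCR normalised to PPIA (2^-ΔΔCT) and expressed as % of the positive control.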

[2] = Cytotoxicity in human HepDE19 cells assessed as reduction in cell viability incubated for 5 days by CCK8 assay; type: cell-based
How it was run: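 HepDE19 cells were grown in DMEM-F12 with 10% FBS, penicillin/streptomycin and 0.5 mg/mL G418, then seeded at 5 × 10^3 cells/well. Compound exposure lasted 5 days. Viability was read with CCK-8 after 2 h at 37 °C, measuring OD450 and OD630. CC50 was the concentration killing 50% of cells; duplicate runs.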

[3] = Apparent partition coefficient, logD of the compound at pH 7.4; type: physicochemical; details: octanol/water
[4] = AUC (0 to infinity) in BALB/c mouse liver at 3 mg/kg, po by LC-MS/MS analysis; type: ADME, organism-based; parameters: dose 3 mg/kg, route oral, time infinity
How it was run: (§2)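 Female BALB/c mice (16–22 g; 21 animals) got a single oral dose of 3 mg/kg in 2% Klucel, Tween 80, 0.1% parabens in water. EDTA-K2 plasma was taken at each time point. Livers were harvested right after blood sampling, rinsed in cold saline, weighed and snap-frozen. Both matrices were quantified by LC–MS/MS and analysed non-compartmentally, omitting BLQs.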

[5] = Unbound fraction in mouse plasma at 1000 nM incubated for 5 hrs by LC-MS/MS analysis detection based equilibrium dialysis assay; type: ADME, cell-free
How it was run: (§3)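 Equilibrium dialysis of pooled plasma against Soerensen buffer pH 7.4 used a 12–14 kDa cutoff membrane. Compounds were run in cassettes of 2–5 at 1000 nM total, with diazepam as the membrane-integrity control. Dialysis ran 5 h at 37 °C under 5% CO2, followed by LC–MS/MS of both compartments. Unbound fraction is the average of 3 tests.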

[6] = Solubility in pH 6.5 phosphate buffer stirred for 1 hr and shaken for 2 hrs by HPLC-UV based LYSA solubility assay; type: physicochemical
How it was run: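 Duplicate samples from 10 mM DMSO stock were dried, taken up in 0.05 M phosphate pH 6.5, stirred 1 h, shaken 2 h and left overnight. They were then filtered and the filtrate plus a 1/10 dilution analysed by HPLC-UV. Quantification used a four-point calibration; results in µg/mL.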

Hepatitis B virus [7] = assay: Antiviral activity against HBV infected in BALB/c mouse hydrodynamic injection model hydrodynamically injected with replication-competent HBV DNA plasmid assessed as reduction in HBV DNA level in plasma at 12 mg/kg, po BID for 5 days by RT-qPCR analysis; type: functional, organism-based
How it was run: (§4)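 Used female BALB/c mice aged 6–8 weeks carrying an HBV genotype D genome delivered by tail-vein hydrodynamic plasmid injection. Animals received vehicle or drug orally at the stated frequency for 5 days. Plasma and liver were sampled at set time points, and HBV DNA was quantified by real-time qPCR. Error bars are SEM.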

[8] = Ionization constant (base), pKa of the compound; type: physicochemical
[9] = Induction of CYP3A4 gene expression in cryopreserved human hepatocytes assessed as increase in CYP3A4 mRNA level at 1 uM incubated for 24 hrs by qRT-PCR analysis relative to rifampicin; type: ADME, cell-based; how it was run: as §1
in vivo = details: BALB/c, mouse, liver/plasma, po, 3 mg/kg
[10] = Ionization constant (acid), pKa of the compound; type: physicochemical
[11] = Cmax in BALB/c mouse at 3 mg/kg, po by LC-MS/MS analysis; type: ADME, organism-based; parameters: dose 3 mg/kg, route oral; details: in vivo; how it was run: as §2
[12] = Induction of CYP2B6 gene expression in cryopreserved human hepatocytes assessed as increase in CYP2B6 mRNA level at 0.1 uM incubated for 24 hrs by qRT-PCR analysis relative to phenobarbital
Hepatitis B virus [13] = assay: Antiviral activity against HBV infected in BALB/c mouse hydrodynamic injection model hydrodynamically injected with replication-competent HBV DNA plasmid assessed as reduction in HBV DNA level in liver at 3 mg/kg, po BID for 5 days by RT-qPCR analysis; type: functional, organism-based; how it was run: as §4
Hepatitis B virus [14] = assay: Antiviral activity against HBV infected in BALB/c mouse hydrodynamic injection model hydrodynamically injected with replication-competent HBV DNA plasmid assessed as reduction in HBV DNA level in liver at 12 mg/kg, po BID for 5 days by RT-qPCR analysis; type: functional, organism-based; how it was run: as §4
[15] = Volume of distribution at steady state in BALB/c mouse at 1 mg/kg, iv by LC-MS/MS analysis; type: ADME, organism-based; details: in vivo, read-out: Vdss
How it was run: (§5)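 Female BALB/c mice (16–22 g; 12 animals) got a single IV dose of 1 mg/kg in 5% DMSO/40% PEG400/55% saline. Blood was taken into EDTA-K2 and spun at 2000 g for 5 min at 4 °C. Plasma was stored at -80 °C and quantified by LC–MS/MS. Parameters came from non-compartmental analysis, with BLQ values omitted.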

[16] = Toxicity in rat by 5-day mini-tox study; details: in vivo, 120 h
[17] = Induction of CYP2B6 gene expression in cryopreserved human hepatocytes assessed as increase in CYP2B6 mRNA level at 1 uM incubated for 24 hrs by qRT-PCR analysis relative to phenobarbital
[18] = Plasma clearance in BALB/c mouse at 1 mg/kg, iv by LC-MS/MS analysis; type: ADME, organism-based; how it was run: as §5
[19] = AUC (0 to infinity) in BALB/c mouse plasma at 3 mg/kg, po by LC-MS/MS analysis; type: ADME, organism-based; parameters: dose 3 mg/kg, route oral, time infinity; how it was run: as §2
[20] = Induction of CYP3A4 gene expression in cryopreserved human hepatocytes assessed as increase in CYP3A4 mRNA level at 0.1 uM incubated for 24 hrs by qRT-PCR analysis relative to rifampicin; type: ADME, cell-based; how it was run: as §1
[21] = Induction of CYP1A2 gene expression in cryopreserved human hepatocytes assessed as increase in CYP1A2 mRNA level at 10 uM incubated for 24 hrs by qRT-PCR analysis relative to omeprazole; type: ADME, cell-based; how it was run: as §1
[22] = Induction of CYP1A2 gene expression in cryopreserved human hepatocytes assessed as increase in CYP1A2 mRNA level at 0.1 uM incubated for 24 hrs by qRT-PCR analysis relative to omeprazole; type: ADME, cell-based; how it was run: as §1
Hepatitis B virus [23] = assay: Antiviral activity against HBV infected in BALB/c mouse hydrodynamic injection model hydrodynamically injected with replication-competent HBV DNA plasmid assessed as reduction in HBV DNA level in plasma at 3 mg/kg, po BID for 5 days by RT-qPCR analysis; type: functional, organism-based; how it was run: as §4
[24] = Induction of CYP2B6 gene expression in cryopreserved human hepatocytes assessed as increase in CYP2B6 mRNA level at 10 uM incubated for 24 hrs by qRT-PCR analysis relative to phenobarbital
[25] = target: Voltage-gated inwardly rectifying potassium channel KCNH2 (Homo sapiens, UniProt Q12809); assay: Inhibition of human ERG
Chain of Voltage-gated inwardly rectifying potassium channel KCNH2 (Q12809 whole entry): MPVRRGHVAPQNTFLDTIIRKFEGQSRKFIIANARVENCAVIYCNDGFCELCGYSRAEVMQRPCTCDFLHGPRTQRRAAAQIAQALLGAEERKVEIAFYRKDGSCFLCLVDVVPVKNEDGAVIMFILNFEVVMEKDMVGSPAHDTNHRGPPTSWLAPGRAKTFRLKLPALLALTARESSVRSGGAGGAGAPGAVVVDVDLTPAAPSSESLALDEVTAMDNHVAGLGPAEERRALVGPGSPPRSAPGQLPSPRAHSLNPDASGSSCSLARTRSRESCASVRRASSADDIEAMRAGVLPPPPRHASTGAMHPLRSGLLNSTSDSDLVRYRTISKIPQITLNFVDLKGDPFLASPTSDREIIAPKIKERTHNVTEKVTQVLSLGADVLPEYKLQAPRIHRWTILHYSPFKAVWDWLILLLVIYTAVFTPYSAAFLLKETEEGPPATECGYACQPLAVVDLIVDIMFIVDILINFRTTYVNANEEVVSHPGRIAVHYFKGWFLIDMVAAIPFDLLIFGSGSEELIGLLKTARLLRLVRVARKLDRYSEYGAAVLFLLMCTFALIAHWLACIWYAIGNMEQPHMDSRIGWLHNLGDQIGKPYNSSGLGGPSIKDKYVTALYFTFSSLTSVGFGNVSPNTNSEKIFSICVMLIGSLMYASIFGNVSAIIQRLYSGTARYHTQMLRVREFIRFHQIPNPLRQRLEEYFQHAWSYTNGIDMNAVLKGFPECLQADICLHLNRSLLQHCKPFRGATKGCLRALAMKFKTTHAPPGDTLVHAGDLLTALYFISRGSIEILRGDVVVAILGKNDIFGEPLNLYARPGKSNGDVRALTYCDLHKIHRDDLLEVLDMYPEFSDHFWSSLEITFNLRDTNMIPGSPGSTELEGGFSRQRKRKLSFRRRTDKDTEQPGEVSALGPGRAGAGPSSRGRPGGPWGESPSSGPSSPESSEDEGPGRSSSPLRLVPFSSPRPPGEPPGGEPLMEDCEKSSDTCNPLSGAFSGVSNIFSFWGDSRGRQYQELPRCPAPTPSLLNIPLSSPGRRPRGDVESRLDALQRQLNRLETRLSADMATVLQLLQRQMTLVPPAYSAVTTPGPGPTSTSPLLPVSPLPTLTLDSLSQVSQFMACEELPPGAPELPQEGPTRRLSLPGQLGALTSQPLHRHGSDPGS

[26] = Unbound fraction in human plasma at 1000 nM incubated for 5 hrs by LC-MS/MS analysis detection based equilibrium dialysis assay; type: ADME, cell-free; how it was run: as §3
[27] = Induction of CYP1A2 gene expression in cryopreserved human hepatocytes assessed as increase in CYP1A2 mRNA level at 1 uM incubated for 24 hrs by qRT-PCR analysis relative to omeprazole; type: ADME, cell-based; how it was run: as §1
[28] = Drug metabolism in cryopreserved human hepatocytes assessed as glucuronide conjugation of carboxylic acid group at 1 uM incubated up to 120 mins by LC-MS/MS analysis; type: ADME, cell-based, Hepatocyte; details: 2 h
[29] = Permeability at 150 uM by PAMPA; type: ADME; details: read-out: permeability
How it was run: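 PAMPA: DMSO stock was diluted to 150 µM (<2% DMSO) in donor buffer of 0.05 M MOPSO pH 6.5 with 0.5% glycocholic acid. The acceptor was 0.05 M MOPSO pH 6.5. The membrane was 10% egg lecithin with 0.5% cholesterol in dodecane. Donor and acceptor concentrations were read at start and at ~18 h; results in 10^-6 cm/s.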

[30] = Oral bioavailability in BALB/c mouse at 3 mg/kg by LC-MS/MS analysis; type: ADME, organism-based; details: in vivo; how it was run: as §2
[31] = AUC (0 to infinity) in BALB/c mouse at 1 mg/kg, iv by LC-MS/MS analysis; type: ADME, organism-based; parameters: dose 1 mg/kg, route intravenous, time infinity; details: in vivo; how it was run: as §5
[32] = Half life in BALB/c mouse at 1 mg/kg, iv by LC-MS/MS analysis; type: ADME, organism-based; details: in vivo; how it was run: as §5

COC(=O)C1=C(CN2CC(F)(F)C[C@H]2C(=O)O)NC(c2nccs2)=N[C@H]1c1ccc(F)c(F)c1
Activity [1]: 52% | CC50 at 120 h [2]: 56 µM

COC(=O)C1=C(CN2CCOC[C@H]2C(=O)O)NC(c2nccs2)=N[C@H]1c1ccc(Cl)c(F)c1
logD [3]: 0.38 | AUC(0-inf) [4]: 20000 ng·h/mL | fraction unbound at 5 h, 1 µM [5]: 0.04 | solubility [6]: > 631 µg/mL | Activity (Hepatitis B virus [7]): Active | pKa [8]: 5.9 | Activity [9]: 7.5% | Kp (in vivo): 38 | Activity [1]: 25% | pKa [10]: 1.8 | Cmax [11]: 254 ng/mL | Activity [12]: 1.3% | Activity (Hepatitis B virus [13]): Active | Activity (Hepatitis B virus [14]): Active | Vd [15]: 2.7 L/kg | Activity [16]: Non-Toxic | Activity [17]: 1.5% | clearance [18]: 40.9 mL/min/kg | AUC(0-inf) [19]: 527 ng·h/mL | Activity [20]: 2% | CC50 at 120 h [2]: > 100 µM | Activity [21]: 1.7% | Activity [22]: 1% | Activity (Hepatitis B virus [23]): Active | Activity [24]: 1.4% | inhibition (INH) [25]: Not Active | fraction unbound at 5 h, 1 µM [26]: 0.031 | Activity [27]: 0.9% | Drug metabolism [28]: Metabolite_Detected | Papp at 150 µM [29]: 2.4 ×10⁻⁶ cm/s | bioavailability [30]: 43.1% | AUC(0-inf) [31]: 408 ng·h/mL | half-life [32]: 2.3 h

CCOC(=O)C1=C(CN2CCOC[C@H]2C(=O)O)NC(c2nccs2)=N[C@H]1c1cccc(F)c1
Activity [1]: 94% | CC50 at 120 h [2]: 69 µM

CCOC(=O)C1=C(CN2CCOC[C@H]2C(=O)O)NC(c2nccs2)=N[C@H]1c1ccc(Br)c(F)c1
Activity [1]: 73% | CC50 at 120 h [2]: 14 µM

CCOC(=O)C1=C(CN2CCOC[C@H]2C(=O)O)NC(c2nccs2)=N[C@H]1c1ccc(F)c(F)c1
Activity [1]: 41% | CC50 at 120 h [2]: > 100 µM

CCOC(=O)C1=C(CN2CCOC[C@H]2C(=O)O)NC(c2nccs2)=N[C@H]1c1ccc(F)cc1F
Activity [1]: 135% | CC50 at 120 h [2]: > 100 µM

CCOC(=O)C1=C(CN2CCOC[C@H]2C(=O)O)NC(c2nccs2)=N[C@H]1c1ccc(Cl)c(F)c1
CC50 at 120 h [2]: 24 µM

COC(=O)C1=C(CN2CCOC[C@H]2C(=O)O)NC(c2nccs2)=N[C@H]1c1ccc(F)c(F)c1
Activity [1]: 36% | CC50 at 120 h [2]: > 100 µM

COC(=O)C1=C(CN2CCOC[C@H]2C(=O)O)NC(c2nccs2)=N[C@H]1c1ccc(Br)c(F)c1
Activity [1]: 26% | CC50 at 120 h [2]: 76 µM

COC(=O)C1=C(CN2CC(F)(F)C[C@H]2C(=O)O)NC(c2nccs2)=N[C@H]1c1ccc(F)cc1Cl
Activity [1]: 109% | CC50 at 120 h [2]: 65 µM

CCOC(=O)C1=C(CN2CCOC[C@H]2C(=O)O)NC(c2nccs2)=N[C@H]1c1ccc(F)c(F)c1F
Activity [1]: 105% | CC50 at 120 h [2]: 49 µM

CCOC(=O)C1=C(CN2CCOC[C@H]2C(=O)O)NC(c2nccs2)=N[C@H]1c1cc(F)c(F)c(F)c1
Activity [1]: 72% | CC50 at 120 h [2]: > 100 µM

COC(=O)C1=C(CN2CCOC[C@H]2C(=O)O)NC(c2nccs2)=N[C@H]1c1ccc(C)c(F)c1
CC50 at 120 h [2]: > 100 µM

CCOC(=O)C1=C(CN2CCOC[C@H]2C(=O)O)NC(c2nccs2)=N[C@H]1c1ccc(C)c(F)c1
Activity [1]: 40% | CC50 at 120 h [2]: 85 µM

COC(=O)C1=C(CN2CCOC[C@H]2C(=O)O)N=C(c2nccs2)N[C@H]1c1ccc(F)cc1Cl
Activity [1]: 111% | CC50 at 120 h [2]: > 100 µM

CCOC(=O)C1=C(CN2CCOC[C@H]2C(=O)O)NC(c2nccs2)=N[C@H]1c1ccc(F)cc1Cl
Activity [1]: 173% | CC50 at 120 h [2]: > 100 µM

CCOC(=O)C1=C(CN2CCOC[C@H]2C(=O)O)NC(c2nccs2)=N[C@H]1c1ccc(F)cc1
Activity [1]: 85% | CC50 at 120 h [2]: 62 µM

COC(=O)C1=C(CN2CC(F)(F)C[C@H]2C(=O)O)NC(c2nccs2)=N[C@H]1c1ccc(F)cc1F
Activity [1]: 96% | CC50 at 120 h [2]: > 100 µM

CCOC(=O)C1=C(CN2CC(F)(F)C[C@H]2C(=O)O)NC(c2nccs2)=N[C@H]1c1ccc(F)cc1Cl
Activity [1]: 123% | CC50 at 120 h [2]: > 100 µM
